Test [1] deals with T1, Kir3.1/Kir3.4 (Homo sapiens) (UniProt P48549+P48544). Description: Activation of GIRK1/4 (unknown origin) transfected in HEK293 cells at 20 uM after 4 mins by thallium flux-based fluorescence assay relative to ML297. It is filed as cell-based. An outline of the steps: (§1)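 Single-concentration thallium flux in HEK-293 cells stably expressing GIRK1/GIRK2 or GIRK1/GIRK4, loaded with 0.5 μM Thallos-AM for ~60 min at room temperature. 20 μM compound in 0.2% DMSO/HEPES-buffered HBSS (pH 7.4) added, followed 4 min later by a Tl2SO4 bicarbonate stimulus. Read-out is the slope of F/F0 after stimulus, vehicle-subtracted, expressed relative to reference activator.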

Test [2] deals with T2, Kir3.1/Kir3.2 (Homo sapiens, UniProt P48051+P48549).
T2 sequence (P48549 whole entry): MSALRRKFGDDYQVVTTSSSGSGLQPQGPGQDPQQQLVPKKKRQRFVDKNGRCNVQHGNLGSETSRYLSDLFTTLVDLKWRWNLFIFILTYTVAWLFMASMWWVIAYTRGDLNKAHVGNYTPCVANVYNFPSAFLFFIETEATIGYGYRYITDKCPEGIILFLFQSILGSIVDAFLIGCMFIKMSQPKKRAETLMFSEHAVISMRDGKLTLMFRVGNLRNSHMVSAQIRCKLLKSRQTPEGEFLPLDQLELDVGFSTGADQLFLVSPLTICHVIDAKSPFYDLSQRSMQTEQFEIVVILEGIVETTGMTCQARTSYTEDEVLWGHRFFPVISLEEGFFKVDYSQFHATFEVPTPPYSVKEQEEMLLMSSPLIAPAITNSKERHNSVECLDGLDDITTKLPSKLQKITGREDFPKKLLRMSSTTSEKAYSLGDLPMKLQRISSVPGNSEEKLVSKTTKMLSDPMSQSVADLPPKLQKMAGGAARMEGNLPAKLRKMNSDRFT
T2 sequence (P48051 whole entry): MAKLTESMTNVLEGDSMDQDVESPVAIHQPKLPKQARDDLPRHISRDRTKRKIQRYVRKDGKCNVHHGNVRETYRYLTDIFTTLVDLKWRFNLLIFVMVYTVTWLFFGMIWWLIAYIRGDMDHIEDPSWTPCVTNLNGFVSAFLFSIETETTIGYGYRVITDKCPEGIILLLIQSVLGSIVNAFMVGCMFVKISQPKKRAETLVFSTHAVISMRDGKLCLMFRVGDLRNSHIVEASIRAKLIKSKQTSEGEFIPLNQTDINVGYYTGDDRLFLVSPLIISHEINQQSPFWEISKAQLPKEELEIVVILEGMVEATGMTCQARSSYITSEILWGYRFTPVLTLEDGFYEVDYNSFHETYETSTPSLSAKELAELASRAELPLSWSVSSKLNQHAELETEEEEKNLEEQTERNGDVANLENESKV
Description: Activation of GIRK1/2 (unknown origin) transfected in HEK293 cells after 4 mins by thallium flux-based fluorescence assay. Type of test: cell-based. The gist of the method:
(§2)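 Loaded with 0.5 μM Thallos-AM for ~60 min at room temperature in HEPES-buffered HBSS pH 7.4. Fluorescence read at 1 Hz, F/F0 minus vehicle, slope after stimulus. Potency from triplicates. Efficacy normalised to reference activator set at 100%.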

For test [3], the target named is T3, Kir3.1/Kir3.4 (Homo sapiens, UniProt P48544+P48549).
T3 sequence (P48549 whole entry): T2 sequence (P48549 whole entry)
T3 sequence (P48544 whole entry): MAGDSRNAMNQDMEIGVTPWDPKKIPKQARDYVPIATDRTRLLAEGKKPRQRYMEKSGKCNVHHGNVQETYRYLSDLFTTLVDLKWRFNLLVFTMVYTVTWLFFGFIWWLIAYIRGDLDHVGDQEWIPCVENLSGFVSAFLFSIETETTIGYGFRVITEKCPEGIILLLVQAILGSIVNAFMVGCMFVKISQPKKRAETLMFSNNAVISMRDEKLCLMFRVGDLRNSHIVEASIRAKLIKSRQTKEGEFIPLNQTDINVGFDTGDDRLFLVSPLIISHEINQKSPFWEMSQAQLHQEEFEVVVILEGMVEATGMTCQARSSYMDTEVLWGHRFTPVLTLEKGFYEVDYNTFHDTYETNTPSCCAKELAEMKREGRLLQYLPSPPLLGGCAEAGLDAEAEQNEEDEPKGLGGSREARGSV
The test can be described thus: Activation of GIRK1/4 (unknown origin) transfected in HEK293 cells after 4 mins by thallium flux-based fluorescence assay. It is filed as cell-based. An outline of the steps: (§3)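 Loaded with 0.5 μM Thallos-AM for ~60 min at room temperature in HEPES-buffered HBSS pH 7.4. Compounds (11-point, threefold dilutions) added 4 min before a thallium sulfate/bicarbonate stimulus. Fluorescence read at 1 Hz, F/F0 minus vehicle, slope after stimulus. Potency from triplicates. Efficacy normalised to reference activator set at 100%.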

Test [4] deals with T4, Kir3.1/Kir3.2 (Homo sapiens) (UniProt P48549+P48051). Description: Activation of GIRK1/2 (unknown origin) transfected in HEK293 cells at 20 uM after 4 mins by thallium flux-based fluorescence assay relative to ML297. Type of test: cell-based. An outline of the steps:
as §1

For test [5], the target named is T3, Kir3.1/Kir3.4. The test can be described thus: Activation of GIRK1/4 (unknown origin) by cell-based thallium flux assay. An outline of the steps:
as §3

Test [6] has as its target T1, Kir3.1/Kir3.4 (Homo sapiens). Description: Activation of GIRK1/4 (unknown origin) by cell-based thallium flux assay relative to control. The gist of the method: as §3
In test [7] the target is T4, Kir3.1/Kir3.2 (Homo sapiens). The test can be described thus: Activation of GIRK1/2 (unknown origin) by cell-based thallium flux assay relative to control. An outline of the steps:
as §3

The target of test [8] is T2, Kir3.1/Kir3.2. The test can be described thus: Activation of GIRK1/2 (unknown origin) by cell-based thallium flux assay. The gist of the method:
as §2

The target of test [9] is T2, Kir3.1/Kir3.2. Description: Activation of recombinant human GIRK1/2 expressed in Xenopus oocytes by two-electrode voltage clamp method. Type of test: cell-based, Oocyte. (In general: Two-electrode voltage clamp holds a large cell at a set potential and records current.)
Test [10] concerns the target T3, Kir3.1/Kir3.4. Description: Activation of recombinant human GIRK1/4 expressed in Xenopus oocytes by two-electrode voltage clamp method. Type of test: cell-based, Oocyte.

What is called EC50 is the concentration at which the effect is half-maximal. For `Cc1ccc(NC(=O)Nc2ccccc2F)cc1S(=O)(=O)N(C)C`, the Efficacy in [1] amounted to 72%; in test [4] it was 111%. In addition, the EC50 in [2] amounted to 3.9 µM; in [3], 7.8 µM.

Turning to `Cc1ccc(NC(=O)Nc2cccc(C#N)c2)cc1S(=O)(=O)N(C)C`, the values for the Efficacy in test [1] and in test [4] were 29% and 83%, respectively.

For the compound `COc1ccc(NC(=O)Nc2ccc(C)c(S(=O)(=O)N(C)C)c2)cc1`, the Efficacy stood at 104% in test [1] and 101% in [4]. Besides, the EC50 was found to be 1.7 µM in test [2] and 5.6 µM in test [3].

Regarding `CC(C)(C)c1cccc(NC(=O)Cc2ccccc2Cl)c1`, the Efficacy in [1] came to 76%; in test [4], 44%.

Regarding `Cc1ccc(NC(=O)Nc2ccccc2Cl)cc1S(=O)(=O)N(C)C`, the Efficacy came to 106% in test [1] and 94% in test [4]. Besides, the EC50 in test [2] worked out at 2.7 µM; in [3], 6.8 µM.

Regarding `COc1ccc(OC)c(NC(=O)Nc2ccc(C)c(S(=O)(=O)N(C)C)c2)c1`, the EC50 in test [2] and in test [3] was over 10 µM in each case.

In the case of `O=C(Cc1ccccc1Cl)Nc1cc(Cl)cc(C(F)(F)F)c1`, the EC50 in [2] and in [3] was over 10 µM in each case.

Compound `Cc1ccc(NC(=O)Cc2ccccc2Br)cc1S(=O)(=O)N(C)C` returned an EC50 in [5] of 1.6 µM. The figures for the Efficacy in test [6] and in [7] were 114% and 108%, respectively.

In the case of `Cc1cccc(NC(=O)Cc2ccccc2Cl)c1`, the EC50 in test [2] and in test [3] was over 10 µM each time.

For the compound `CS(=O)(=O)c1cc(NC(=O)Cc2ccccc2Cl)ccc1F`, the EC50 in test [2] and in [3] was over 10 µM each time.

On to `Cc1ccc(NC(=O)Nc2ccc(Cl)cc2)cc1S(=O)(=O)N(C)C`, for which the Efficacy in [1] worked out at 72%; in test [4] it was 92%. In addition, the EC50 in test [2] worked out at 3.3 µM; in test [3] it was 2.8 µM.

`Cc1ccc(NC(=O)Cc2ccc(F)cc2)cc1S(=O)(=O)N(C)C`: the EC50 in test [8] amounted to 3.6 µM; in [5], 5.2 µM. In addition, the Efficacy was 108% in test [6] and 107% in test [7].

With `O=C(Cc1ccccc1Cl)Nc1ccc(Cl)cc1`, the EC50 in test [2] and in [3] was over 10 µM each time.

In the case of `Cc1ccc(NC(=O)Nc2ccc(C(F)(F)F)cc2)cc1S(=O)(=O)N(C)C`, the EC50 was 1.5 µM in test [2] and over 10 µM in [3]. In test [4], this compound registered an Efficacy of 26%.

`CN(C)S(=O)(=O)c1cccc(NC(=O)Cc2ccc(Cl)cc2)c1`: the values for the EC50 in test [8] and in test [5] were 2.3 µM and 2.2 µM, respectively. Also, the figures for the Efficacy in [6] and in test [7] were 64% and 71%, respectively.

As for `C[C@@H]1O[C@@H](O[C@H]2[C@H](Oc3cc(O)c4c(c3)O[C@H](c3ccc(O)cc3)CC4=O)O[C@H](CO)[C@@H](O)[C@@H]2O)[C@H](O)[C@H](O)[C@H]1O` [NARINGIN], the EC50 in test [9] and in test [10] was over 100 µM throughout.

With `O=C(Cc1ccccc1Cl)Nc1cccc(Cl)c1`, the Efficacy in test [1] worked out at 22%. In test [2], this compound registered an EC50 of over 10 µM.

As to `Cc1ccc(NC(=O)Nc2ccccc2)cc1S(=O)(=O)N(C)C`, the Efficacy in test [1] stood at 100%; in test [4], 94%.

In the case of `Cc1ccc(NC(=O)Nc2cccc(F)c2)cc1S(=O)(=O)N(C)C`, the Efficacy in test [1] was found to be 55%; in test [4], 89%. For the same compound, the EC50 in [2] was found to be 1.1 µM; in [3], 1.8 µM.

With `O=C(Cc1ccccc1Cl)Nc1ccc(C(F)(F)F)cc1`, the Efficacy in test [1] worked out at 20%. In addition, the EC50 in test [2] was over 10 µM; in test [3], 2.1 µM.

Consider `Cc1ccc(NC(=O)Nc2ccc(C)c(S(=O)(=O)N(C)C)c2)cc1Cl`, for which the results for the Efficacy in test [1] and in test [4] were 115% and 91%, respectively. For the same compound, the figures for the concentration for a half-maximal effect (EC50) in test [2] and in test [3] were 2.9 µM and 6.2 µM, respectively.

Take `Cc1ccc(NC(=O)Cc2ccccc2Cl)cc1S(=O)(=O)N(C)C`: the EC50 in test [8] and in [5] was 1.1 µM in each case. Besides, the Efficacy in test [6] amounted to 104%; in test [7], 110%.

With `O=C(Cc1ccccc1Cl)Nc1cccc(OC(F)F)c1`, the Efficacy in [1] came to 119%. The compound also registered an EC50 in test [2] of over 10 µM.

Take `O=C(Cc1ccccc1Cl)Nc1ccc(Cl)c(C(F)(F)F)c1`: in [1], the Efficacy worked out at 17%. Moreover, the EC50 in [2] was over 10 µM.

For `CN(C)S(=O)(=O)c1cccc(NC(=O)Cc2ccccc2Cl)c1`, the EC50 in test [8] came out at 3.3 µM; in test [5], 1.6 µM. Also, the results for the Efficacy in [6] and in test [7] were 123% and 55%, respectively.

Values taken from ChEMBL document CHEMBL2417534, “Discovery and SAR of a novel series of GIRK1/2 and GIRK1/4 activators” (Bioorg Med Chem Lett, 2013).
